Measured values from ChEMBL document CHEMBL4706704, “Potential of substituted quinazolines to interact with multiple targets in the treatment of cancer” (Bioorg Med Chem, 2021).

Assays:
[1] = system: SK-OV-3; assay: Cytotoxicity against human SK-OV-3 cells over expressing MDR1-6/6 assessed as reduction in cell viability by Sulforhodamine B assay; assay type: functional, cell-based
In short: (§1)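 SRB assay for antiproliferative/cytotoxic effect. HeLa WT-βIII and SK-OV-3-MDR1-6/6 lines were generated as described earlier and run alongside their parental lines.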

[2] = system: U-251; assay: Cytotoxicity against human U-251 cells assessed as reduction in cell viability by Sulforhodamine B assay; assay type: functional, cell-based
[3] = target: T1, Vascular endothelial growth factor receptor 2 (Homo sapiens, UniProt P35968); assay: Inhibition of VEGFR2 in human U251 cells preincubated for 60 mins followed by VEGF stimulation and measured after 10 mins by ELISA; assay type: cell-based, U-251
[4] = Induction of microtubule depolymerization in rat A10 cells incubated for over night by immunofluorescence method; assay type: cell-based
In short: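 Rat A-10 cells were exposed overnight, fixed in cold methanol and stained for microtubules by indirect immunofluorescence with a β-tubulin antibody.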

[5] = system: Chorioallantoic membrane; assay: Antiangiogenic activity in Leghorn chicken fertilized egg chorioallantoic membrane assessed as reduction in VEGF/bFGF stimulated neovascularization after 40 hrs by microscopic based CAM assay; assay type: functional, tissue-based; conditions: Gallus gallus
In short: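 VEGF/bFGF applied at saturation to a testing disk on the CAM. Compounds at various doses were added to the same disk 8 h later, then incubated 40 h more. Vessels were counted in 5–7 grids at 7.5X. Values are percent of growth-factor-only. IC50 by non-linear regression, 2–3 experiments, 2–5 replicates each.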

[6] = system: MDA-MB-435; assay: Antiproliferative activity against human MDA-MB-435 cells assessed as reduction in cell viability by Sulforhodamine B assay; assay type: functional, cell-based
In short: (§2)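 SRB proliferation/cytotoxicity assay; parental lines obtained from ATCC. The HeLa WT-βIII line was generated as described in earlier work. IC50 is the average of at least 3 independent experiments, each run with triplicate points.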

[7] = system: A-431; assay: Cytotoxicity against human A-431 cells assessed as reduction in cell viability by Sulforhodamine B assay; assay type: functional, cell-based
[8] = system: HeLa; assay: Cytotoxicity against human HeLa cells assessed as reduction in cell viability by Sulforhodamine B assay; assay type: functional, cell-based; in short: as §1
[9] = target: T2, Platelet-derived growth factor receptor beta (Homo sapiens, UniProt P09619); assay: Inhibition of PDGFRbeta in human SH-SY5Y cells preincubated for 60 mins followed by PDGF stimulation and measured after 10 mins by ELISA; assay type: cell-based
[10] = system: SK-OV-3; assay: Cytotoxicity against human SK-OV-3 cells assessed as reduction in cell viability by Sulforhodamine B assay; assay type: functional, cell-based; in short: as §2
[11] = target: T3, Epidermal growth factor receptor (Homo sapiens, UniProt P00533); assay: Inhibition of EGFR in human A431 cells preincubated for 60 mins followed by EGF stimulation and measured after 10 mins by ELISA; assay type: cell-based, A-431
[12] = organism: Bos taurus; assay: Displacement of [3H]-colchicine from bovine brain tubulin at 1 uM after 10 mins by DEAE-cellulose filter method relative to control; assay type: tissue-based
In short: (§3)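 Tubulin 0.1 mg/mL (1.0 μM) incubated at 37 °C with 5.0 μM [3H]colchicine and inhibitor at 1.0 or 5.0 μM.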

[13] = organism: Bos taurus; assay: Displacement of [3H]-colchicine from bovine brain tubulin at 5 uM after 10 mins by DEAE-cellulose filter method relative to control; assay type: tissue-based; in short: as §3
[14] = Resistant index, ratio of IC50 for cytotoxicity against human SK-OV-3 cells over expressing MDR1-6/6 cells to IC50 for cytotoxicity against human SK-OV-3 cells; assay type: functional
[15] = system: HeLa; assay: Cytotoxicity against human HeLa cells over expressing WT-beta3 assessed as reduction in cell viability by Sulforhodamine B assay; assay type: functional, cell-based; in short: as §2
[16] = Ratio of EC50 for induction of microtubule depolymerization in rat A10 cells to IC50 for antiproliferative activity against human MDA-MB-435 cells
[17] = Resistant index, ratio of IC50 for cytotoxicity against human HeLa cells expressing WT-beta3 to IC50 for cytotoxicity against human HeLa cells; assay type: functional
[18] = target: T2, Platelet-derived growth factor receptor beta; assay: Potency index, ratio of IC50 for erlotinib to IC50 for test compound for inhibition of PDGFRbeta in human SH-SY5Y cells; assay type: cell-based
[19] = target: T1, Vascular endothelial growth factor receptor 2; assay: Potency index, ratio of IC50 for sunitinib to IC50 for test compound for inhibition of VEGFR2 in human U251 cells; assay type: cell-based; conditions: U-251
[20] = target: T2, Platelet-derived growth factor receptor beta; assay: Potency index, ratio of IC50 for sunitinib to IC50 for test compound for inhibition of PDGFRbeta in human SH-SY5Y cells; assay type: cell-based
[21] = target: T3, Epidermal growth factor receptor; assay: Potency index, ratio of IC50 for sunitinib to IC50 for test compound for inhibition of EGFR in human A431 cell; conditions: A-431
[22] = target: T1, Vascular endothelial growth factor receptor 2; assay: Potency index, ratio of IC50 for erlotinib to IC50 for test compound for inhibition of VEGFR2 in human U251 cells; assay type: cell-based; conditions: U-251
[23] = system: Chorioallantoic membrane; assay: Potency index, ratio IC50 for erlotinib to IC50 for test compound for antiangiogenic activity in Leghorn chicken fertilized egg chorioallantoic membrane; assay type: functional, tissue-based; conditions: Gallus gallus

T2 sequence (P09619 whole entry): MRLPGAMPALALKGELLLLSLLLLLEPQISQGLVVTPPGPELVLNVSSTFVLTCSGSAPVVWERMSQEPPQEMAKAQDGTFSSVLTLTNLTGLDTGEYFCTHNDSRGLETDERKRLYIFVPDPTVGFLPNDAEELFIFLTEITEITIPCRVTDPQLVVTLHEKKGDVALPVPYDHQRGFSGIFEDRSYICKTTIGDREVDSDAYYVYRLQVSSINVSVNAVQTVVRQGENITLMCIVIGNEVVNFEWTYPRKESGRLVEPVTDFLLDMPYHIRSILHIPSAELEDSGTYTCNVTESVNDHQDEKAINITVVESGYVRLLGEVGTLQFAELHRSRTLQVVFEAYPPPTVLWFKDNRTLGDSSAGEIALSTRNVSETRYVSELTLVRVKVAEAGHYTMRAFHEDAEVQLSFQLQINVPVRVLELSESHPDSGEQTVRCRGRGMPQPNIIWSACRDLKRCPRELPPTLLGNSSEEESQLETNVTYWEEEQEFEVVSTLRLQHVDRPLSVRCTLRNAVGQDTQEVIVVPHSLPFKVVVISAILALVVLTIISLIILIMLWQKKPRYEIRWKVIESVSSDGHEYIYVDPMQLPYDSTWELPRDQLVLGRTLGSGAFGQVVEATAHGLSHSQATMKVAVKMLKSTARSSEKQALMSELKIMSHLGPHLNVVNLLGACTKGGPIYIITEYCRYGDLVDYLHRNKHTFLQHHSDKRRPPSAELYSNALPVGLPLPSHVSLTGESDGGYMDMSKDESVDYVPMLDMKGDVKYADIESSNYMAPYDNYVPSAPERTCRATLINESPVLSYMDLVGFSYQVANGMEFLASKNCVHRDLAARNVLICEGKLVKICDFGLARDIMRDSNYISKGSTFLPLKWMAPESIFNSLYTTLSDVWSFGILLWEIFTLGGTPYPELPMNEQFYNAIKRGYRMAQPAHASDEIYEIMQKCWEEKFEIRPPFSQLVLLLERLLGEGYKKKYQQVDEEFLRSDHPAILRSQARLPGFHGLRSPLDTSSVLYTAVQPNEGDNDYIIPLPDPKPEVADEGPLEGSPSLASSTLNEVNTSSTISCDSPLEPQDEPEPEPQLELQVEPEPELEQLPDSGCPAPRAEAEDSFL
T1 sequence (P35968 whole entry): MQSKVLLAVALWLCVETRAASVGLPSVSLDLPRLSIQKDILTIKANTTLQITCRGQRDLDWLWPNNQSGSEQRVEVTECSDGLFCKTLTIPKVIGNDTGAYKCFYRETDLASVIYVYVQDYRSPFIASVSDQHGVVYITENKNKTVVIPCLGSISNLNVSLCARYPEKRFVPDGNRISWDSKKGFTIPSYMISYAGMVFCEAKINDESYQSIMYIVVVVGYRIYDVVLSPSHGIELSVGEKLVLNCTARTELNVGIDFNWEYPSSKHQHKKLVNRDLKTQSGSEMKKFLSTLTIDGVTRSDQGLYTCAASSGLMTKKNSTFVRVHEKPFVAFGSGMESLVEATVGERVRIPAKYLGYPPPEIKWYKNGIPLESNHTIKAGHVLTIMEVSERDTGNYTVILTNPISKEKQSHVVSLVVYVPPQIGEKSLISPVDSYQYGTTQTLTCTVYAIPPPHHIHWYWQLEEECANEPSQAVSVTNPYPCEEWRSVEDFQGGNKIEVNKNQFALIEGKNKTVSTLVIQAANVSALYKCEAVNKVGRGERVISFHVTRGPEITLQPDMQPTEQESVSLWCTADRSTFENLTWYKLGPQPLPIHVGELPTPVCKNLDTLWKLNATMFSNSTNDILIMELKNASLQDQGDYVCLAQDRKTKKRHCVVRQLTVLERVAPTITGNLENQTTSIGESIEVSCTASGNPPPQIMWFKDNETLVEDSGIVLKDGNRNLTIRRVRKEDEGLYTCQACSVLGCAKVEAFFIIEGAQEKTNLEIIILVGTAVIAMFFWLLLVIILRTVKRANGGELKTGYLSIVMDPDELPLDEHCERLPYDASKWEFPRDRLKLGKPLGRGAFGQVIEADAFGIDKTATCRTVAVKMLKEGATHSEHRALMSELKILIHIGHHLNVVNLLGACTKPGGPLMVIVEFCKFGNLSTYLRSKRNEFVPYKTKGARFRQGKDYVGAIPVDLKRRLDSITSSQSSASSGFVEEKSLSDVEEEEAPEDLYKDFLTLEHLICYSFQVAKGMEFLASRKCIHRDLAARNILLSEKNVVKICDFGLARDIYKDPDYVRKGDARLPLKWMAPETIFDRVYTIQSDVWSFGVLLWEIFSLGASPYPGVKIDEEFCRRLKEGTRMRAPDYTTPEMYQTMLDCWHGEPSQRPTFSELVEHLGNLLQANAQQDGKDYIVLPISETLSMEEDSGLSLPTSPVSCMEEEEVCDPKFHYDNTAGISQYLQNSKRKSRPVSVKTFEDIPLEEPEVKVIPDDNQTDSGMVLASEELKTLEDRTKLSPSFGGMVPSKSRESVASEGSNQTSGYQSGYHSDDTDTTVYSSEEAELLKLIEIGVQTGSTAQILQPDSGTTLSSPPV
T3 sequence (P00533 whole entry): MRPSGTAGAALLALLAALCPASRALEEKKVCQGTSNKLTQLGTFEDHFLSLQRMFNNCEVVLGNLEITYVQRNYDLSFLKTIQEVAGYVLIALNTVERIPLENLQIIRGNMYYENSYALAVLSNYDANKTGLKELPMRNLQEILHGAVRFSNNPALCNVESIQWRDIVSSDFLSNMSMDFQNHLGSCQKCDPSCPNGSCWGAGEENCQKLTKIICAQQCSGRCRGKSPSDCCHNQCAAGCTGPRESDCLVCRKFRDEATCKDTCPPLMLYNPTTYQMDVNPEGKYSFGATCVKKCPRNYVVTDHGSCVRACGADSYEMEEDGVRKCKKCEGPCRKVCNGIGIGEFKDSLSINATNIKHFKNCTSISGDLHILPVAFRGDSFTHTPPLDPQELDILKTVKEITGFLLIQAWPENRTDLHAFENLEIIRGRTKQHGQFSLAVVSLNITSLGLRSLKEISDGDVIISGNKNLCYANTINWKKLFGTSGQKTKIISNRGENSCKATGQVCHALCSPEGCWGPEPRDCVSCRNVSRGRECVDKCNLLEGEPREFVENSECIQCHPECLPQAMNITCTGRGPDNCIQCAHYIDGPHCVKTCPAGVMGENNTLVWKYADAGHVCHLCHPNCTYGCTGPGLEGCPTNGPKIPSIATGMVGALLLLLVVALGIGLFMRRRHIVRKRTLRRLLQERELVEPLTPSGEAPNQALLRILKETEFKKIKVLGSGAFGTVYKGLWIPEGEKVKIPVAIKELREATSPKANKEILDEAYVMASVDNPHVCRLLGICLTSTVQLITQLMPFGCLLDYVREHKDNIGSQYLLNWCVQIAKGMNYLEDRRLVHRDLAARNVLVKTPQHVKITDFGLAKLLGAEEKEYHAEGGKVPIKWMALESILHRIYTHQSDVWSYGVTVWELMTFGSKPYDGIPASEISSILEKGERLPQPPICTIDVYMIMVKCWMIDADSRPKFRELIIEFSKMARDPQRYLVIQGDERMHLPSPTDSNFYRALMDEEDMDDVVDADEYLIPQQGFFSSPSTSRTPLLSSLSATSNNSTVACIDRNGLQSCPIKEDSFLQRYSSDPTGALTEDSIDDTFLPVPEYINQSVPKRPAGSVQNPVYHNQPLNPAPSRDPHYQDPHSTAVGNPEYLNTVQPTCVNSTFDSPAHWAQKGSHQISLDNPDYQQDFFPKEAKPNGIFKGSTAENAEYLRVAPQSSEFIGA

| Compound | IC50 [1] | IC50 [2] | IC50 [3] | EC50 [4] | IC50 [5] | IC50 [6] | IC50 [7] | IC50 [8] | IC50 [9] | IC50 [10] | IC50 [11] | Ratio IC50 [14] | IC50 [15] | Ratio [16] | Ratio IC50 [17] | also measured |
| --- | --- | --- | --- | --- | --- | --- | --- | --- | --- | --- | --- | --- | --- | --- | --- | --- |
| COc1ccc2c(c1)CCCN2c1nc(Cl)nc2ccccc12 | 1 nM | 14.8 nM | 55.2 nM | 2 nM | 41400 nM | 0.7 nM | 1.8 nM | 0.6 nM | 80.6 nM | 0.8 nM |  |  |  |  |  |  |
| COc1ccc(N(C)c2nc(Cl)nc3ccccc23)cc1 |  | 32.5 nM | 97.5 nM |  | 130000 nM |  | 1.2 nM |  | 76.6 nM |  | 3.6 nM |  |  |  |  | inhibition [12]: 92%; inhibition [13]: 99% |
| C#Cc1cccc(Nc2ncnc3cc(OCCOC)c(OCCOC)cc23)c1 [ERLOTINIB] |  |  |  |  | 3100 nM |  |  |  |  |  |  |  |  |  |  |  |
| COc1ccc2c(c1)CCCN2c1ncnc2ccccc12 | 23.4 nM | 27.8 nM | 111 nM | 23.4 nM |  | 12.4 nM | 16.3 nM | 16.8 nM | 54 nM | 18.1 nM | 48.9 nM | 1.3 | 13.1 nM | 1.9 | 0.8 |  |
| CSc1ccc(N(C)c2nc(C)nc3ccccc23)cc1 |  | 4.9 nM | 14.7 nM |  |  |  | 2.9 nM |  | 232 nM |  | 8.7 nM |  |  |  |  | inhibition [12]: 91%; inhibition [13]: 99% |
| COc1cccc2cc(N(C)c3nc(Cl)nc4ccccc34)ccc12 | 2.6 nM |  |  | 1.9 nM |  | 1.4 nM |  | 2.8 nM |  | 2.8 nM |  | 0.9 | 1.6 nM | 1.4 | 0.6 |  |
| COc1ccc(N(C)c2nc(C)nc3ccccc23)cc1 [VERUBULIN] | 2.6 nM |  | 8.4 nM | 2.1 nM | 2800 nM | 1.7 nM | 0.9 nM | 2 nM | 5.6 nM | 2.2 nM | 2.8 nM | 1.2 | 1.5 nM | 1.2 | 0.8 | Ratio IC50 [18]: 2; Ratio IC50 [19]: 2; Ratio IC50 [20]: 15; Ratio IC50 [21]: 61; Ratio IC50 [22]: 15 |
| CSc1ccc(N(C)c2ncnc3ccccc23)cc1 | 15.6 nM |  |  | 12.3 nM |  | 7.8 nM |  | 8.5 nM |  | 13.6 nM |  | 1.1 | 7.3 nM | 1.6 | 0.6 |  |
| CSc1ccc(N(C)c2nc(Cl)nc3ccccc23)cc1 | 3.5 nM |  |  | 2.7 nM |  | 2.7 nM |  | 5 nM |  | 3.3 nM |  | 1.1 | 3.2 nM | 1 | 0.6 |  |
| COc1ccc(/C=C\c2cc(OC)c(OC)c(OC)c2)cc1O [COMBRETASTATIN A4] |  |  |  | 9.8 nM |  |  |  |  |  |  |  |  |  |  |  |  |
| COc1cccc2cc(N(C)c3nc(C)nc4ccccc34)ccc12 | 3.5 nM | 4.2 nM | 16.8 nM | 2.4 nM |  | 2 nM | 5.3 nM | 2.5 nM | 29.4 nM | 2.9 nM | 10.6 nM | 1.2 | 1.7 nM | 1.2 | 0.7 | inhibition [12]: 88%; inhibition [13]: 98% |
| COc1ccc2c(c1)CCCN2c1nc(C)nc2ccccc12 | 2.2 nM | 3.1 nM | 9.3 nM | 3 nM | 3100 nM | 1.1 nM | 2.5 nM | 1.2 nM | 7.8 nM | 1.5 nM | 5 nM | 1.5 | 1.2 nM | 2.7 | 1 | Ratio IC50 [23]: 9.4 |
| COc1ccc(N(C)c2ncnc3ccccc23)cc1 | 14.3 nM |  |  | 8.2 nM |  | 7.1 nM |  | 8.6 nM |  | 10.4 nM |  | 1.4 |  | 1.2 | 0.9 |  |
